From ChEMBL document CHEMBL1155468, “Syntheses and evaluation of anticonvulsant profile and teratogenicity of novel amide derivatives of branched aliphatic carboxylic acids with 4-aminobenzensulfonamide” (J Med Chem, 2010)
Calls of active or inactive are those of the source. The calls are words filed in the database; no cut-off is given here.

Tests used:
[1] = tested on: Mus musculus; test: Anticonvulsant activity in CF1 albino mouse assessed as inhibition of subcutaneous pentylenetetrazole-induced seizures at 30 mg/kg, ip after 0.5 hrs; assay type: functional, organism-based; parameters: dose 30 mg/kg
In short: (§1)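 Adult male CF no. 1 albino mice (18-25 g) dosed ip with compound suspended in 0.5% methylcellulose (0.01 mL/g). Convulsant: pentylenetetrazol dissolved in 0.9% saline as a 0.85% solution for mice, given subcutaneously.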

[2] = tested on: Mus musculus; test: Anticonvulsant activity in CF1 albino mouse assessed as inhibition of subcutaneous pentylenetetrazole-induced seizures at 100 mg/kg, ip after 0.5 hrs; assay type: functional, organism-based; parameters: dose 100 mg/kg; in short: as §1
[3] = tested on: Mus musculus; test: Anticonvulsant activity in CF1 albino mouse assessed as inhibition of subcutaneous pentylenetetrazole-induced seizures at 300 mg/kg, ip after 0.5 hrs; assay type: functional, organism-based; parameters: dose 300 mg/kg; in short: as §1
[4] = tested on: Mus musculus; test: Anticonvulsant activity in CF1 albino mouse assessed as inhibition of subcutaneous pentylenetetrazole-induced seizures at 30 mg/kg, ip after 4 hrs; assay type: functional, organism-based; parameters: dose 30 mg/kg; in short: as §1
[5] = tested on: Mus musculus; test: Anticonvulsant activity in CF1 albino mouse assessed as inhibition of subcutaneous pentylenetetrazole-induced seizures at 100 mg/kg, ip after 4 hrs; assay type: functional, organism-based; parameters: dose 100 mg/kg; in short: as §1
[6] = tested on: Mus musculus; test: Teratogenic effect in SWV mouse assessed as fetuses with neural tube deffects at 282 mg/kg, ip administered on morning of day 8 of gestation; assay type: toxicity, organism-based; parameters: dose 282 mg/kg, route intraperitoneal; details: in vivo
In short: (§2)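 Two-month-old nulligravid SWV females were mated overnight and checked for vaginal plugs the next morning; gestation onset was set at 10 p.m. the previous night. On gestation day 8.5, each dam received a single ip injection (0.55-2.7 mmol/kg range) or vehicle (25% aqueous Cremophor EL) at 10 μL/g body weight. Litters were scored for implants, resorptions, live and dead fetuses, and fetuses with neural tube defects.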

[7] = tested on: Mus musculus; test: Teratogenic effect in SWV mouse assessed as resorptions at 282 mg/kg, ip administered on morning of day 8 of gestation; assay type: toxicity, organism-based; parameters: dose 282 mg/kg, route intraperitoneal; details: in vivo
In short: (§3)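 SWV inbred mice: two-month-old nulligravid females mated overnight with males and checked for vaginal plugs next morning; gestation onset taken as 10 p.m. the previous night. On gestation day 8.5 each dam got one ip injection, 0.55–2.7 mmol/kg, in 25% aqueous Cremophor EL (vehicle controls dosed alike), 10 μL/g body weight. Litters and implants tallied; resorptions and live fetuses reported as counts with percentages.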

[8] = tested on: Mus musculus; test: Teratogenic effect in SWV mouse assessed as resorptions at 141 mg/kg, ip administered on morning of day 8 of gestation; assay type: toxicity, organism-based; parameters: dose 141 mg/kg, route intraperitoneal; details: in vivo; in short: as §3
[9] = tested on: Mus musculus; test: Teratogenic effect in SWV mouse assessed as fetuses with neural tube deffects at 141 mg/kg, ip administered on morning of day 8 of gestation; assay type: toxicity, organism-based; parameters: dose 141 mg/kg, route intraperitoneal; details: in vivo; in short: as §2
[10] = tested on: Mus musculus; test: Teratogenic effect in SWV mouse assessed as live fetuses at 282 mg/kg, ip administered on morning of day 8 of gestation; assay type: toxicity, organism-based; parameters: dose 282 mg/kg, route intraperitoneal; details: in vivo; in short: as §2
[11] = tested on: Mus musculus; test: Teratogenic effect in SWV mouse assessed as live fetuses at 141 mg/kg, ip administered on morning of day 8 of gestation; assay type: toxicity, organism-based; parameters: dose 141 mg/kg, route intraperitoneal; details: in vivo; in short: as §2
[12] = tested on: Mus musculus; test: Anticonvulsant activity in CF1 albino mouse assessed as inhibition of maximal electroshock-induced seizures at 30 mg/kg, ip after 0.5 hrs; assay type: functional, organism-based; parameters: dose 30 mg/kg
In short: (§4)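 Test compounds suspended in 0.5% methylcellulose and given ip to adult male CF no. 1 albino mice (18-25 g) at 0.01 mL/g body weight before maximal electroshock challenge.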

[13] = tested on: Mus musculus; test: Anticonvulsant activity in CF1 albino mouse assessed as inhibition of maximal electroshock-induced seizures at 300 mg/kg, ip after 0.5 hrs; assay type: functional, organism-based; parameters: dose 300 mg/kg; in short: as §4
[14] = tested on: Mus musculus; test: Anticonvulsant activity in CF1 albino mouse assessed as inhibition of maximal electroshock-induced seizures at 30 mg/kg, ip after 4 hrs; assay type: functional, organism-based; parameters: dose 30 mg/kg; in short: as §4
[15] = tested on: Mus musculus; test: Anticonvulsant activity in CF1 albino mouse assessed as inhibition of maximal electroshock-induced seizures at 300 mg/kg, ip after 4 hrs; assay type: functional, organism-based; parameters: dose 300 mg/kg; in short: as §4
[16] = tested on: Mus musculus; test: Anticonvulsant activity in CF1 albino mouse assessed as inhibition of subcutaneous pentylenetetrazole-induced seizures at 300 mg/kg, ip after 4 hrs; assay type: functional, organism-based; parameters: dose 300 mg/kg; in short: as §1
[17] = tested on: Mus musculus; test: Neurotoxicity in CF1 albino mouse assessed as motor impairment at 30 mg/kg, ip after 0.5 hrs; assay type: toxicity, organism-based; parameters: dose 30 mg/kg, route intraperitoneal; details: in vivo
[18] = tested on: Mus musculus; test: Neurotoxicity in CF1 albino mouse assessed as motor impairment at 30 mg/kg, ip after 4 hrs; assay type: toxicity, organism-based; parameters: dose 30 mg/kg, route intraperitoneal; details: in vivo
[19] = tested on: Mus musculus; test: Neurotoxicity in CF1 albino mouse assessed as motor impairment at 100 mg/kg, ip after 4 hrs; assay type: toxicity, organism-based; parameters: dose 100 mg/kg, route intraperitoneal; details: in vivo
[20] = tested on: Mus musculus; test: Neurotoxicity in CF1 albino mouse assessed as motor impairment at 300 mg/kg, ip after 4 hrs; assay type: toxicity, organism-based; parameters: dose 300 mg/kg, route intraperitoneal; details: in vivo
[21] = tested on: Rattus norvegicus; test: Anticonvulsant activity in po dosed rat assessed as inhibition of maximal electroshock-induced seizures
[22] = tested on: Rattus norvegicus; test: Anticonvulsant activity in Sprague-Dawley rat assessed as inhibition of maximal electroshock-induced seizures at 30 mg/kg, po after 4 hrs
[23] = tested on: Rattus norvegicus; test: Anticonvulsant activity in Sprague-Dawley rat assessed as inhibition of maximal electroshock-induced seizures at 30 mg/kg, po after 30 mins
[24] = tested on: Rattus norvegicus; test: Anticonvulsant activity in Sprague-Dawley rat assessed as inhibition of maximal electroshock-induced seizures at 30 mg/kg, po after 15 mins
[25] = tested on: Mus musculus; test: Teratogenic effect in SWV mouse assessed as resorptions at 325 mg/kg, ip administered on morning of day 8 of gestation; assay type: toxicity, organism-based; parameters: dose 325 mg/kg, route intraperitoneal; details: in vivo
[26] = tested on: Mus musculus; test: Teratogenic effect in SWV mouse assessed as resorptions at 164 mg/kg, ip administered on morning of day 8 of gestation; assay type: toxicity, organism-based; parameters: dose 164 mg/kg, route intraperitoneal; details: in vivo
[27] = tested on: Mus musculus; test: Teratogenic effect in SWV mouse assessed as fetuses with neural tube deffects at 325 mg/kg, ip administered on morning of day 8 of gestation; assay type: toxicity, organism-based; parameters: dose 325 mg/kg, route intraperitoneal; details: in vivo
[28] = tested on: Mus musculus; test: Teratogenic effect in SWV mouse assessed as fetuses with neural tube deffects at 164 mg/kg, ip administered on morning of day 8 of gestation; assay type: toxicity, organism-based; parameters: dose 164 mg/kg, route intraperitoneal; details: in vivo
[29] = tested on: Mus musculus; test: Teratogenic effect in SWV mouse assessed as live fetuses at 325 mg/kg, ip administered on morning of day 8 of gestation; assay type: toxicity, organism-based; parameters: dose 325 mg/kg, route intraperitoneal; details: in vivo
[30] = tested on: Mus musculus; test: Teratogenic effect in SWV mouse assessed as live fetuses at 164 mg/kg, ip administered on morning of day 8 of gestation; assay type: toxicity, organism-based; parameters: dose 164 mg/kg, route intraperitoneal; details: in vivo
[31] = tested on: Mus musculus; test: Anticonvulsant activity in CF1 albino mouse assessed as inhibition of maximal electroshock-induced seizures at 100 mg/kg, ip after 0.5 hrs; assay type: functional, organism-based; parameters: dose 100 mg/kg; in short: as §4
[32] = tested on: Mus musculus; test: Anticonvulsant activity in CF1 albino mouse assessed as inhibition of maximal electroshock-induced seizures at 100 mg/kg, ip after 4 hrs; assay type: functional, organism-based; parameters: dose 100 mg/kg; in short: as §4
[33] = tested on: Mus musculus; test: Neurotoxicity in CF1 albino mouse assessed as motor impairment at 100 mg/kg, ip after 0.5 hrs; assay type: toxicity, organism-based; parameters: dose 100 mg/kg, route intraperitoneal; details: in vivo
[34] = species: Rattus norvegicus; test: Protective index, ratio of TD50 for rat to ED50 for maximal electroshock-induced rat seizure model
[35] = tested on: Rattus norvegicus; test: Neurotoxicity in Sprague-Dawley rat assessed as motor impairment at 30 mg/kg, po after 0.25 to 4 hrs; details: in vivo
[36] = tested on: Rattus norvegicus; test: Anticonvulsant activity in Sprague-Dawley rat assessed as inhibition of maximal electroshock-induced seizures at 30 mg/kg, po after 1 hr

SMILES	Activity [1]	Activity [4]	Activity [5]	Activity [12]	Activity [13]	Activity [14]	Activity [15]	Activity [16]	Activity [17]	Activity [18]	Activity [19]	ED50 [21] [mg/kg]	Activity [22]	Activity [23]	Activity [24]	further results
CC(C)(C)C(=O)Nc1ccc(S(N)(=O)=O)cc1	inactive	inactive	inactive	inactive	Active	inactive	Active	inactive	Non-toxic	Non-toxic	Non-toxic	42.2	Active	inactive	inactive	Activity [2]: inactive; Activity [3]: inactive; Activity [6]: 2.7%; Activity [7]: 8.9%; Activity [8]: 7.5%; Activity [9]: 3.7%; Activity [10]: 91.1%; Activity [11]: 93.3%; Activity [20]: Non-toxic
CCCCC(CC)C(=O)Nc1ccc(S(N)(=O)=O)cc1 (stereo unspecified)	inactive	inactive	inactive	inactive	Active	inactive	Active	inactive	Non-toxic	Non-toxic	Non-toxic	23.9	Active	inactive	inactive	Activity [25]: 74.2%; Activity [26]: 19.2%; Activity [27]: 14.7%; Activity [28]: 5.2%; Activity [29]: 25.8%; Activity [30]: 80.8%; Activity [31]: Active; Activity [32]: Active; Activity [33]: Non-toxic; Ratio TD50/ED50 [34]: >21; Activity [35]: Non-toxic; Activity [36]: Active
